From ChEMBL document CHEMBL2424547, “Synthesis and biological analysis of benzazol-2-yl piperazine sulfonamides as 11β-hydroxysteroid dehydrogenase 1 inhibitors” (Bioorg Med Chem Lett, 2013)
Activity calls are given as the source filed them. No cut-off for these calls is given here.

What was measured:
Format in all cases: cell-based
[1] = molecular target: T1, 11-beta-hydroxysteroid dehydrogenase 1 (Homo sapiens, UniProt P28845); test: Inhibition of human 11beta-HSD1 expressed in HEK293 cells assessed as [1,2-3H]-cortisone reduction […] after 10 mins in presence of NADPH
In short: (§1)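 Cell-free 11β-HSD1 activity assay. Compounds were first screened at a single 20 µM concentration, and IC50 values were then determined for selected compounds. Values are mean ± SD from at least three independent experiments.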
Target sequence in this assay (P28845 whole entry): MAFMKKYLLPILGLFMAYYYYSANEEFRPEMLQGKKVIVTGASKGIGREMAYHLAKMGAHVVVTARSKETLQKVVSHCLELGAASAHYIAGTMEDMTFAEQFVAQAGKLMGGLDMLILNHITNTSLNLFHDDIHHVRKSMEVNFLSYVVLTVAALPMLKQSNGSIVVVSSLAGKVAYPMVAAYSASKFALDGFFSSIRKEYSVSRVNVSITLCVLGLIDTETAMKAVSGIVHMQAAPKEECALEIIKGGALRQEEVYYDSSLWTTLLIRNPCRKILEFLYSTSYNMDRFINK

[2] = molecular target: T2, 11-beta-hydroxysteroid dehydrogenase type 2 (Homo sapiens) (UniProt P80365); test: Inhibition of human 11beta-HSD2 expressed in HEK293 cells assessed as [1,2,6,7-3H]-cortisol oxidation to [1,2-3H]-cortisone at 20 uM after 10 mins in presence of NAD+
T2 sequence (whole entry): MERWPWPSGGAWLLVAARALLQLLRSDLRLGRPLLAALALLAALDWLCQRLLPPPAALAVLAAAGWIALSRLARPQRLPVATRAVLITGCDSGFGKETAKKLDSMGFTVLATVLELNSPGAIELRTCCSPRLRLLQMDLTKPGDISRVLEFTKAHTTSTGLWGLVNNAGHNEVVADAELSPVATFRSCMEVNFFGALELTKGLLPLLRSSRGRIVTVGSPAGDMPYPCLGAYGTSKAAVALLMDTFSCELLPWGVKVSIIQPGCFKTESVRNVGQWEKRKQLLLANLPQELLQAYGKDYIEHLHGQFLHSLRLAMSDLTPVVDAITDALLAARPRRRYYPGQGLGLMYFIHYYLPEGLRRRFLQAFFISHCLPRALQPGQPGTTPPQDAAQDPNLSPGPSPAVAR

[3] = molecular target: T1, 11-beta-hydroxysteroid dehydrogenase 1; test: Inhibition of human 11beta-HSD1 expressed in HEK293 cells assessed as [1,2-3H]-cortisone reduction […] measured as residual activity at 20 uM after 10 mins relative to control in presence of NADPH; in short: as §1
Target sequence in this assay (P28845 whole entry, looked up): as the sequence (P28845 whole entry) above

[4] = molecular target: T1, 11-beta-hydroxysteroid dehydrogenase 1; test: Inhibition of human 11beta-HSD1 expressed in HEK293 cells assessed as [1,2-3H]-cortisone reduction […] measured as residual activity after 10 mins relative to control in presence of NADPH; in short: as §1
Target sequence in this assay (P28845 whole entry, looked up): as the sequence (P28845 whole entry) above

SMILES | IC50 ([1]; read-out: IC50) | inhibition [2] | Activity [3] | IC50 ([1]; hek293) | Activity [4]
COc1ccc(S(=O)(=O)N2CCN(c3nc4ccccc4n3C)CC2)cc1OC | 18.5 µM | inactive | – | – | –
Cc1ccc(S(=O)(=O)N2CCN(c3nc4ccccc4[nH]3)CC2)cc1 | – | inactive | 50% | – | –
Cn1c(N2CCN(S(=O)(=O)c3ccc(C(C)(C)C)cc3)CC2)nc2ccccc21 | 4.8 µM | inactive | – | – | –
COc1ccc(S(=O)(=O)N2CCN(c3nc4ccccc4n3C)CC2)cc1[N+](=O)[O-] | 27.2 µM | inactive | – | – | –
Cn1c(N2CCN(S(=O)(=O)c3cccc(C(=O)NO)c3)CC2)nc2ccccc21 | – | inactive | 60% | – | –
Cn1c(N2CCN(S(=O)(=O)c3ccc(C(=O)O)cc3)CC2)nc2ccccc21 | – | inactive | 90% | – | –
Cc1ccc(S(=O)(=O)N2CCN(c3nc4ccccc4n3C)CC2)cc1 | 0.7 µM | inactive | – | – | –
Cc1ccc(S(=O)(=O)N2CCN(c3nc4ccccc4s3)CC2)cc1 | – | inactive | 89% | – | –
Cn1c(N2CCN(S(=O)(=O)c3ccc(C(=O)NO)cc3)CC2)nc2ccccc21 | – | inactive | 90% | – | –
Cn1c(N2CCN(S(=O)(=O)c3ccccc3)CC2)nc2ccccc21 | 6.4 µM | inactive | – | – | –
Cn1c(N2CCN(S(=O)(=O)c3cccc(C(=O)O)c3)CC2)nc2ccccc21 | – | inactive | 75% | – | –
Cc1ccc(C(=O)N2CCN(c3nc4ccccc4[nH]3)CC2)cc1 | – | inactive | 65% | – | –
CC(C)(C)c1ccc(S(=O)(=O)N2CCN(c3nc4ccccc4o3)CC2)cc1 | – | inactive | – | ND(Insoluble) | 18%
COc1ccc(S(=O)(=O)N2CCN(c3nc4ccccc4n3C)CC2)cc1 | 4.2 µM | inactive | – | – | –
